FAK blocker – FAK kinase inhibitors, primary screen, biochemical; biochemical FAK kinase activity assay; inhibition, %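 (tested at 7 µM)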; 97,000 compounds, 0.84% hits; AID 727, 2007; in the data active means inhibition above about 19%;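 further: 0% = DMSO and 100% = reference compound high control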
PTK2B oligo ant – antagonists of Pyk2 self-association, primary screen, Q293 cells, FERM NanoBiT luminescence, HTS. AID 1347419, 2020. hits give low values. z-score (the deposit names both 25 µM and 10 µM). 99,000 compounds, 0.83% hits;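 active means Z-score of -3 or lower, scaled per plate to the spread of control and sample wells; inactive means z-score above -3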;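 further: negative z-score means lost luminescence so less FERM oligomerization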
PostGolgi ctrl – growth inhibition of yeast control strain, primary screen, counter-screen for post-Golgi transport modulator project; 98,000 compounds, 5% hits; inhibition, % at 10 µM; efflux-deficient yeast background strain, growth absorbance A615, 16 h
PostGolgi yeast – phenotypic screen on post-Golgi transport, primary screen | 98,000 compounds, 0.9% hits | inhibition, % at 10 µM | post-Golgi transport phenotypic cell assay;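 further: yeast cells grown in 1536-well plates; yeast grown about 18 h at 30C before absorbance read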
tolC growth inh – growth inhibitors of E. coli tolC mutant, primary screen, strain BW25113 ΔtolC::kan, 384-well; OD615; AID 573, 2007; 65,000 compounds, 2.2% hits; growth inhibition, % at 10 µM (by protocol);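 active means growth inhibition at or above a cutoff equal to the mean over every tested compound plus 3 SD, cut at about 60% in these data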;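 further: growth measured after 20 h incubation at 37 °C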
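Test system: E. coli BW25113 ΔtolC::kan bacteria; incubation: 37 °C, 20 h exposure; medium: LB broth supplemented with 50 µg/mL kanamycin; read-out basis: percent growth inhibition; signal: A615 absorbance measurement; compound: 10 µM final, single dose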
Calb biofilm kill – clotrimazole potentiators killing Candida biofilms, primary screen, with clotrimazole, Alamar Blue | 85,000 compounds, 0.14% hits | inhibition, % at 6 µM | C. albicans biofilm + clotrimazole | AID 834, 2007;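 active means inhibition above 20%; inactive means inhibition below 20%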;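 further: preformed 24 hr biofilms exposed to compound for 48 hr; 0% = biofilm without compound and 100% = blank killed by clotrimazole plus chlorhexidine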
An asterisk follows results filed as active; · = no result shown. Rows were chosen to be rich in hits. Some 6.9% of all compounds tested hit in one or more screens of this group. Unless noted, no stated cut-off is given here; in the data, active means inhibition above about 30%; inactive means the rest.

SMILES	FAK blocker	PTK2B oligo ant	PostGolgi ctrl	PostGolgi yeast	tolC growth inh	Calb biofilm kill
O=C(NC1CCCCC1)C(c1ccccc1)N(Cc1ccc2c(c1)OCO2)C(=O)c1cnsn1 (centres undefined)	0.0	-2.14	·	·	·	1.6
CN(C)CC(C(=O)c1ccccc1)c1ccccc1 (centres undefined)	·	-0.22	31.4*	2.1	19.0	-2.3
CCCSC1=C(C#N)C(c2ccc(O)c(OC)c2)CC(=O)N1 (centres undefined)	1.9	·	21.1	-10.6	3.7	-0.3
Cc1cc(C)n(-c2nc3ccccc3n3nnnc23)n1	·	1.21	33.7*	4.7	-8.9	2.6
O=C(Nc1cccn(Cc2c(Cl)cccc2Cl)c1=O)c1c(Cl)cccc1Cl	-2.0	-1.27	92.9*	5.6	·	·
COc1cccc(OC)c1C(=O)N1CCOCC1	-5.2	-2.82	1.7	0.3	-2.4	12.1
COCCCNC(=O)c1cc2c(s1)CS(=O)(=O)C2	-0.7	0.59	-5.4	-7.3	4.2	8.9
FC(F)(F)c1cccnc1N1CCN(c2ncnc3nc[nH]c23)CC1	·	·	14.4	-9.6	-3.5	29.0*
O=C(OCCN1CCOCC1)c1ccc(OCCN2CCOCC2)cc1	0.3	0.14	8.8	1.3	1.7	8.3
CCCOc1ccc(/C=C/C(=O)Nc2ccc([N+](=O)[O-])cc2)cc1	-3.6	1.09	95.0*	7.2	·	·
COc1ccccc1CN(Cc1ccco1)S(=O)(=O)c1ccc(-n2cnnn2)c(OC)c1	-4.1	0.16	36.4*	21.9	29.4	2.6
Cc1ccsc1C(=O)Nc1nnc(-c2ccco2)o1	0.2	1.81	2.9	5.3	98.2*	6.2
Cc1ccc2c(c1)N(CC(=O)NC1CCC(C)CC1)C(=O)CO2 (centres undefined)	0.8	-0.62	5.5	12.4	-4.8	8.0
Cc1ccc2oc(=O)c3cnn(CC(=O)N(CCN(C)C)Cc4ccco4)c3c2c1	-9.1	·	7.2	-10.6	·	1.9
CCOC(=O)Cc1c(C)nc(-c2ccccc2)[nH]c1=O	1.8	-0.47	3.3	-8.0	-23.1	-1.4
COc1ccc(/C=N/n2c(=S)n(C)c3ccccc32)cc1OC	4.0	2.95	8.7	-9.2	·	50.3*
O=S(=O)(c1ccc2c(c1)OCCO2)N(Cc1ccc(F)cc1)Cc1nnc(-c2cccs2)o1	-3.4	-1.55	34.9*	-4.2	33.4	11.3
CC(=O)Nc1c(O)nc(SCc2ccc(Cl)cc2)[nH]c1=O	·	0.29	·	·	·	·
O=c1cc2c(nn1Cc1ccc(Cl)cc1Cl)-c1ccccc1CC2	1.3	1.27	26.5	-2.0	·	-2.6
CC(C)(C)c1cc(NCCCn2ccnc2)n2ncc(-c3ccc(Cl)cc3)c2n1	0.3	1.22	93.5*	57.6*	·	-1.9
Cc1ccccc1NC(=S)NCCC(c1ccccc1)c1ccccc1	3.6	-0.47	5.9	-14.7	·	·
COc1ccc(NC(=O)c2cc3cc(OC)ccc3oc2=N)cc1	·	-0.31	77.5*	73.1*	4.5	8.9
O=C(Nc1ccn(Cc2ccc(Cl)cc2)n1)c1ccc2c(c1)OCO2	-1.3	0.28	8.8	0.5	62.7*	-0.1
COc1ccc(S(=O)(=O)N2CC3C4C=CC(C4)C3C2)cc1 (centres undefined)	-1.1	-0.18	46.8*	-5.7	20.9	8.1
Cc1ccc(-c2nc3cnccn3c2Nc2ccc3c(c2)OCO3)cc1	4.8	·	10.5	4.9	·	5.4
SMILES	FAK blocker	PTK2B oligo ant	PostGolgi ctrl	PostGolgi yeast	tolC growth inh	Calb biofilm kill
CC(C)Sc1nc2c(c(=O)n(C)c(=O)n2C)n1Cc1ccc(Cl)cc1	1.0	-0.47	76.6*	-4.0	43.8	·
N#Cc1nc(COc2ccc(Cl)cc2)oc1NCc1ccc2c(c1)OCO2	1.0	-1.28	17.5	-7.3	23.2	2.0
Cc1cccc(NC(=S)N2CCC(N(C)CC3CCCO3)CC2)c1C (centres undefined)	3.0	0.03	32.2*	-16.2	·	9.7
Clc1ccc(Cn2ncc3c(N4CCCCC4)ncnc32)c(Cl)c1	2.5	·	19.3	14.5	73.5*	8.7
COc1ccc(NC(=O)NCc2ccccn2)cc1	-4.8	0.38	·	·	·	7.1
CC(C)N1C(=O)c2ccccc2C1C(=O)NC1CCCCCC1 (centres undefined)	-0.2	2.72	-11.5	0.7	0.6	7.7
CN1CCc2nc(SCC(=O)Nc3cccc(F)c3)c(C#N)c(-c3cccs3)c2C1	5.8	-3.12*	2.1	-5.9	·	·
CC(=O)Nc1sc2c(c1C(c1ccc(Cl)cc1)N1CCOCC1)CCCC2 (centres undefined)	1.9	-1.99	31.2*	28.9	·	-0.1
CC(C)C(=O)N(c1cc2sc(=O)oc2c2ccccc12)S(=O)(=O)c1cccs1	-3.9	-0.93	67.2*	10.2	·	5.7
CC(C)CCOc1ccc(Cl)cc1CN1CCOCC1	-0.5	-0.5	36.5*	32.4*	6.9	1.7
CN(C)S(=O)(=O)c1cccc(C(=O)OCC(=O)NCc2ccccc2)c1	2.2	0.53	-2.4	7.8	·	·
COc1cccc(CNCc2ccccn2)c1OC	3.0	-0.49	-0.3	9.5	-9.8	5.2
CCOC(=O)C=C1CCN(c2ncc(C(F)(F)F)cc2Cl)CC1	-0.4	0.1	16.0	14.8	·	·
c1ccc(Cn2nnc3c(N4CCOCC4)ncnc32)cc1	-4.1	·	6.2	-1.5	1.0	·
OC(COc1ccc2cc(Br)ccc2c1)CN1CCN(c2ccccn2)CC1 (centres undefined)	0.6	-0.34	37.2*	0.0	10.4	-3.0
Clc1ccc(C(c2nnnn2C2CCCCC2)N(Cc2cccnc2)Cc2ccco2)cc1 (centres undefined)	0.4	-0.52	·	·	69.3*	5.9
O=C(NNS(=O)(=O)c1ccccc1[N+](=O)[O-])c1ccc(O)cc1	-2.6	0.37	6.5	7.2	·	3.3
O=C(C1CCC(CNS(=O)(=O)c2cccc3cccnc23)CC1)N1CCc2ccccc21 (centres undefined)	-1.3	·	-4.2	9.3	·	6.1
CN1CCN(c2c(F)cc3c(=O)c(C(=O)O)cn4c3c2SCC4)CC1	·	-0.56	5.2	2.6	100.0*	6.1
COc1ccc(C2=NO[C@@H]3C(=O)N(C4CCCCC4)C(=O)[C@H]23)cc1OC	-1.8	-1.19	14.0	2.2	-8.9	-1.9
COc1ccc(OCCCn2c(=O)oc3ccccc32)cc1	-1.2	-0.63	·	·	·	3.6
O=C(Nc1cccc2cccnc12)c1cccnc1	1.8	0.23	13.3	-1.5	-0.5	-4.3
Cc1ccc(CN(Cc2cc3cc4c(cc3[nH]c2=O)OCCO4)Cc2nnnn2Cc2ccco2)cc1	3.4	1.75	-1.4	11.5	·	-2.4
CCCc1[nH][nH]c(=O)c1C(c1ccc(Cl)cc1)C(C#N)C#N (centres undefined)	2.9	-0.32	·	·	·	2.0
CC1(C)Cc2c(C#N)c(SCc3ccccc3)nc(N3CCOCC3)c2CO1	2.1	-2.39	38.0*	-4.6	25.5	9.0
COc1ccc(C(c2nnnn2Cc2ccccc2)N2CCN(c3ccccc3)CC2)cc1 (centres undefined)	·	-3.82*	·	·	25.0	6.4
COc1ccc(Cc2nc(C(=O)NCc3ccccc3OC)cs2)cc1	0.3	-1.19	35.0*	1.3	·	·
CC(C)C(=O)Nc1nnc(SCC(=O)NC2CC2)s1	-2.3	-0.31	4.9	-2.4	-21.0	7.0
